Screening data: PubChem, several laboratories
SDO1 yeast rescue: compounds rescuing growth of sdo1-depleted yeast, bone marrow failure model | S. cerevisiae sdo1-depleted JHY4D growth rescue, OD600 30 h; active compounds read high; pdr5 snq2 efflux-pump mutant strain | z-score at 10 µM | 140,000 tested, 0.21% active | AID 817;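 active = z-score above 3 at both the 24 hr and the 30 hr optical density reads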;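 note: z-score against mean and SD of all compound wells on the same plate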
Yeast growth inh: chemicals that inhibit yeast BB579 growth in restrictive medium (lifespan-shortening candidates); S. cerevisiae BB579 growth, OD615, 48 h; inhibition, % at 10 µM; 140,000 tested, 0.51% active; AID 804;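 active = inhibition above a set limit, 3 SD over the mean compound inhibition, cut at about 44% in these data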
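Material: Saccharomyces cerevisiae DeaD strain BB579, replicative lifespan model yeast; buffer or medium: CSMM-D restrictive synthetic medium containing dextrose (glucose); compound: 10 µM single dose, DMSO 0.25%; timing: 48 h compound exposure at 30 °C after 4 h preincubation; signal: turbidity as optical density at 615 nm; benchmarks: positive control amphotericin B 10 µg/mL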
PTEN del growth: growth suppressors of cells with PTEN tumor suppressor deletion; HCT116 PTEN-null viability, CellTiter-Glo, 60 h; active compounds read low; viability, % at 10 µM; 140,000 tested, 1.2% active; AID 827;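 active = viability at or below a set limit, 4 SD under the median of all tested compounds, cut at about 3.7% in these data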;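 note: PTEN knockout HCT116 line with beta catenin targeted HCT116 as companion control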
Yeast life ext: yeast lifespan extension; S. cerevisiae growth with nicotinamide, OD615; deaD strain in restrictive glucose medium; inhibition of the nicotinamide effect, % at 10 µM; 130,000 tested, 0.68% active; AID 775;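 active = inhibition above a set limit, placed 3 SD over the median of all compounds, cut at about 26% in these data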;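 note: 0% = nicotinamide-treated wells and 100% = cells grown without nicotinamide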
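Assay system: engineered S. cerevisiae DeaD replicative-lifespan strain, galactose-grown log-phase cells; Buffer or medium: CSMM-D glucose medium, restrictive; Probe or stimulus: nicotinamide 1.5 mM; Compound: single dose 10 µM compound, 0.25% DMSO; Schedule: 4 h preincubation then 48 h treatment at 30 °C; Technique: OD615 measurement.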
HCT116 bCat-KO: beta-catenin-lacking colon tumor cell growth suppression; HCT116 beta-catenin knockout viability, CellTiter-Glo, 60 h; active compounds read low; viability, % at 10 µM; 140,000 tested, 1.5% active;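 active = viability at or under a set limit, the compound median less 4 SD, cut at about 6% in these data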;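 note: 0% = Hyamine 1622 control at 20 µM and 100% = untreated cell control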
Active calls of the source: *. In the library only some 2.8% were active in any assay of this set; here they are far more common.

Results for CCn1cc([N+](=O)[O-])c(C(=O)N2N=C(c3ccc4ccccc4c3)CC2c2cc(Br)ccc2O)n1 (stereo not drawn) ?
SDO1 yeast rescue: -1.1; Yeast growth inh: -57; PTEN del growth: 3.2*; HCT116 bCat-KO: 2.4*

How did COC(=O)c1cc(C(=O)c2ccc(Cl)cc2Cl)cn1C do in these assays?
SDO1 yeast rescue: 1.9; Yeast growth inh: 22; PTEN del growth: 83; Yeast life ext: -6; HCT116 bCat-KO: 89

What do the screens show for `CCn1cc(C(=O)O)c(=O)c2cc(F)c(N/N=C/c3ccccc3[N+](=O)[O-])cc21`?
SDO1 yeast rescue: -1.2; Yeast growth inh: -7; PTEN del growth: 5; Yeast life ext: -3; HCT116 bCat-KO: 4.1*

What do the screens show for `COc1ccc(Cn2c(-c3ccco3)nc3oc4cc(OC)ccc4c(=O)c3c2=O)cc1`?
SDO1 yeast rescue: -1; Yeast growth inh: -28; PTEN del growth: 33; Yeast life ext: 19; HCT116 bCat-KO: 45

How did CCn1cc([N+](=O)[O-])c(C(=O)Nc2ccn(Cc3ccccc3)n2)n1 do in these assays?
SDO1 yeast rescue: 0.27; Yeast growth inh: -20; PTEN del growth: 97; Yeast life ext: 0; HCT116 bCat-KO: 105

How did O=C(Nc1ccccc1)ON=C1CCCC1 do in these assays?
SDO1 yeast rescue: -0.78; Yeast growth inh: -6; PTEN del growth: 91; Yeast life ext: -10; HCT116 bCat-KO: 92

Results for CN(c1cccc(NC(=O)CN(c2ccc(Cl)c(Cl)c2)S(=O)(=O)c2ccccc2)c1)S(C)(=O)=O ?
SDO1 yeast rescue: 0.33; Yeast growth inh: -60; PTEN del growth: 27; Yeast life ext: 29*; HCT116 bCat-KO: 46

What do the screens show for `CCNc1nc(N)nc(-c2cc(Cl)ccc2O)n1`?
SDO1 yeast rescue: -1.7; Yeast growth inh: 9; PTEN del growth: 7; Yeast life ext: -6; HCT116 bCat-KO: 5.2*

Results for CNC(=S)N/N=C1\C(=O)c2cccc3cccc1c23 ?
SDO1 yeast rescue: -0.06; Yeast growth inh: 25; PTEN del growth: 1.2*; Yeast life ext: -11; HCT116 bCat-KO: 2.6*

Results for CCOC(=O)c1ccc(S(=O)(=O)N2CCC(C(=O)O)CC2)cc1 ?
SDO1 yeast rescue: 1.4; Yeast growth inh: -49; PTEN del growth: 102; Yeast life ext: -8; HCT116 bCat-KO: 99

How did COC(=O)c1cc(NC(=O)CSc2nncn2C)cc(C(=O)OC)c1 do in these assays?
SDO1 yeast rescue: 0.06; Yeast growth inh: -39; PTEN del growth: 103; Yeast life ext: -11; HCT116 bCat-KO: 100

Results for Cc1[nH]n(-c2ccccc2)c(=O)c1C=Nc1cccc2cccnc12 ?
SDO1 yeast rescue: 0.1; Yeast growth inh: -35; PTEN del growth: 5; Yeast life ext: -3; HCT116 bCat-KO: 3.0*

Results for Cc1ccc(O)c(C(=O)c2cc(C#N)c(=O)n(CC3CCCO3)c2)c1 (stereo not drawn) ?
SDO1 yeast rescue: 0.97; Yeast growth inh: -38; PTEN del growth: 92; Yeast life ext: -3; HCT116 bCat-KO: 94

Results for CCOC(=O)C(=O)/C(=C\N(C)C)c1onc(-c2c(F)cccc2Cl)c1C(=O)OC ?
SDO1 yeast rescue: -0.59; Yeast growth inh: -26; PTEN del growth: 95; Yeast life ext: -12; HCT116 bCat-KO: 104

How did CCOC(=O)Cc1csc(NC(=O)CC(C)(C)C)n1 do in these assays?
SDO1 yeast rescue: 0.71; Yeast growth inh: -23; PTEN del growth: 84; Yeast life ext: -1; HCT116 bCat-KO: 88

What do the screens show for `Cc1ccc(Nc2nc(N)nc(CN3CCN(Cc4ccc5c(c4)OCO5)CC3)n2)cc1Cl`?
SDO1 yeast rescue: -1.2; Yeast growth inh: 32; PTEN del growth: 1.5*; Yeast life ext: -10; HCT116 bCat-KO: 0.9*

What do the screens show for `Cc1cc(NC(=O)C2C3C(=O)N(CC4CCCO4)C(C(=O)NCc4ccccc4)C34C=CC2(C)O4)no1` (stereo not drawn)?
SDO1 yeast rescue: 0.21; Yeast growth inh: -31; PTEN del growth: 89; HCT116 bCat-KO: 87

How did CCCCC(=O)Nc1ccc(C(=O)Nc2ccc(S(=O)(=O)Nc3ccc(C)cc3)cc2)cc1 do in these assays?
SDO1 yeast rescue: 0.93; Yeast growth inh: -26; PTEN del growth: 81; Yeast life ext: 2; HCT116 bCat-KO: 78

What do the screens show for `Cc1ccc(C(=O)NNC(=S)NC(=O)c2ccc(Cl)cc2)cc1`?
SDO1 yeast rescue: 0.86; Yeast growth inh: -32; PTEN del growth: 45; Yeast life ext: 95*; HCT116 bCat-KO: 34

What do the screens show for `O=C1C=CC(=O)C(C2=C3C(=O)N(CCc4ccccc4)CC(=O)N3CCC2)=C1`?
SDO1 yeast rescue: 0.05; Yeast growth inh: -45; PTEN del growth: 83; Yeast life ext: 1; HCT116 bCat-KO: 72

Results for Cc1ccccc1NC1=C/C(=N\S(=O)(=O)c2cccs2)c2ccccc2C1=O ?
SDO1 yeast rescue: -2.6; Yeast growth inh: 5; PTEN del growth: 1.9*; Yeast life ext: -2; HCT116 bCat-KO: 1.5*

What do the screens show for `CCOC(=O)c1sc(NC(=O)c2cccnc2)c(C#N)c1C`?
SDO1 yeast rescue: 0.17; Yeast growth inh: -50; PTEN del growth: 85; Yeast life ext: 29*; HCT116 bCat-KO: 87

Results for O=C(NC(c1ccccc1)c1ccccc1)c1cccc(S(=O)(=O)NCc2ccccc2)c1 ?
SDO1 yeast rescue: 0.2; Yeast growth inh: -17; PTEN del growth: 53; Yeast life ext: 8; HCT116 bCat-KO: 58

How did COC(=O)N/N=C\c1c(C)nn(-c2ccccc2)c1Cl do in these assays?
SDO1 yeast rescue: 0.06; Yeast growth inh: 2; PTEN del growth: 102; Yeast life ext: -7; HCT116 bCat-KO: 93

How did C=C(CCC(=O)c1ccccc1)C(=O)c1ccccc1 do in these assays?
SDO1 yeast rescue: -1.5; Yeast growth inh: -29; PTEN del growth: 0.5*; Yeast life ext: 31*; HCT116 bCat-KO: 0.4*

How did O=C(c1ccc(C(=O)N2CCCc3ccccc32)s1)N1CCCc2ccccc21 do in these assays?
SDO1 yeast rescue: -2.5; Yeast growth inh: 84*; PTEN del growth: 87; Yeast life ext: -17; HCT116 bCat-KO: 106

Results for COc1ccccc1OCC(=O)N/N=C/C=C/c1ccc([N+](=O)[O-])o1 ?
SDO1 yeast rescue: -0.83; Yeast growth inh: 8; PTEN del growth: 2.6*; Yeast life ext: 11; HCT116 bCat-KO: 3.2*

What do the screens show for `O=C(CSc1nc(Nc2ccccc2)nc(N2CCOCC2)n1)N1CCc2ccccc21`?
SDO1 yeast rescue: -1.6; Yeast growth inh: -23; PTEN del growth: 60; Yeast life ext: -19; HCT116 bCat-KO: 68

What do the screens show for `O=C(CSc1ccccc1C(=O)NCc1ccccc1)NC1CCCCCCC1`?
SDO1 yeast rescue: 0.23; Yeast growth inh: -3; PTEN del growth: 73; Yeast life ext: 0; HCT116 bCat-KO: 89

Results for COc1ccc(OC)c(NC(=O)CS(=O)(=O)c2ccccc2)c1 ?
SDO1 yeast rescue: 0.4; Yeast growth inh: -39; PTEN del growth: 106; Yeast life ext: -9; HCT116 bCat-KO: 95
